Test results reported in ChEMBL document CHEMBL1154837, “Identification of antibacterial and antifungal pharmacophore sites for potent bacteria and fungi inhibition: indolenyl sulfonamide derivatives” (Eur J Med Chem, 2010).
Values after ≈ are worked out from the molar mass of the structure shown.

Key:
Escherichia coli [1] = test: Antimicrobial activity against Escherichia coli at 1 mg/ml by agar-well diffusion method; format: functional; details: read-out: IZ
How it was run: (§1)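 Agar-well diffusion on nutrient agar. The surface was swabbed with 2–8 h old inocula of about 10^4–10^6 CFU/mL. Wells were 6 mm across and at least 24 mm apart. Each well received sample at 1 mg/mL in DMSO. DMSO served as negative control and imipenem as positive control. Plates were incubated at 37 °C for 24 h, and the diameter of the complete-inhibition zone was measured in mm.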

Shigella flexneri [2] = test: Antimicrobial activity against Shigella flexneri at 1 mg/ml by agar-well diffusion method; format: functional; details: read-out: IZ; how it was run: as §1
Pseudomonas aeruginosa = test: Antimicrobial activity against Pseudomonas aeruginosa at 1 mg/ml by agar-well diffusion method; format: functional; details: read-out: IZ; how it was run: as §1
Salmonella enterica [3] = test: Antimicrobial activity against Salmonella typhi at 1 mg/ml by agar-well diffusion method; format: functional, Salmonella enterica subsp. enterica serovar Typhi; details: read-out: IZ
How it was run: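 Agar-well diffusion on nutrient agar. Plates were swabbed with 2–8 h old inoculum at about 10^4–10^6 CFU/mL, and 6 mm wells were cut at least 24 mm apart. Test sample 1 mg/mL in DMSO. DMSO served as negative control and imipenem as positive control. Plates were incubated at 37 °C for 24 h, and the diameter of complete-inhibition zones was measured (mm).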

Staphylococcus aureus = test: Antimicrobial activity against Staphylococcus aureus at 1 mg/ml by agar-well diffusion method; format: functional; details: read-out: IZ; how it was run: as §1
Bacillus subtilis [4] = test: Antimicrobial activity against Bacillus subtilis at 1 mg/ml by agar-well diffusion method; format: functional; details: read-out: IZ; how it was run: as §1
Candida albicans [5] = test: Antimicrobial activity against Candida albicans at 200 ug/ml after 7 days; format: functional; details: 168 h
How it was run: (§2)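 Sabouraud dextrose agar was seeded with fungal spore suspension at 10^5 cfu/mL and poured into Petri plates. Discs soaked with compound at 200 µg/mL in DMSO were placed on the agar surface. Plates were incubated at 32 °C for seven days. Results were recorded as % inhibition, with miconazole and amphotericin B as reference drugs.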

Aspergillus flavus = test: Antimicrobial activity against Aspergillus flavus at 200 ug/ml after 7 days; format: functional; details: 168 h; how it was run: as §2
Fusarium solani [6] = test: Antimicrobial activity against Fusarium solani at 200 ug/ml after 7 days; format: functional; details: 168 h; how it was run: as §2
Nakaseomyces glabratus [7] = test: Antimicrobial activity against Candida glabrata at 200 ug/ml after 7 days; format: functional; details: 168 h; how it was run: as §2
Shigella flexneri [8] = test: Antimicrobial activity against Shigella flexneri after 24 hrs by disk diffusion assay; format: functional
How it was run: (§3)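 MIC by disc diffusion, using discs prepared with 10, 25, 50 and 100 µg/mL of compound.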

Salmonella enterica [9] = test: Antimicrobial activity against Salmonella typhi after 24 hrs by disk diffusion assay; format: functional, Salmonella enterica subsp. enterica serovar Typhi
Bacillus subtilis [10] = test: Antimicrobial activity against Bacillus subtilis after 24 hrs by disk diffusion assay; format: functional; how it was run: as §3
Escherichia coli [11] = test: Antimicrobial activity against Escherichia coli after 24 hrs by disk diffusion assay; format: functional; how it was run: as §3
Trichophyton longifusum = test: Antimicrobial activity against Trichophyton longifusum after 7 days; format: functional
Candida albicans [12] = test: Antimicrobial activity against Candida albicans after 7 days; format: functional
Microsporum canis = test: Antimicrobial activity against Microsporum canis after 7 days; format: functional
Fusarium solani [13] = test: Antimicrobial activity against Fusarium solani after 7 days; format: functional
Nakaseomyces glabratus [14] = test: Antimicrobial activity against Candida glabrata after 7 days; format: functional

Row | SMILES | zone of inhibition at 1000 µg/mL (Escherichia coli [1]) | zone of inhibition at 1000 µg/mL (Shigella flexneri [2]) | zone of inhibition at 1000 µg/mL (Pseudomonas aeruginosa) | zone of inhibition at 1000 µg/mL (Salmonella enterica [3]) | zone of inhibition at 1000 µg/mL (Staphylococcus aureus) | zone of inhibition at 1000 µg/mL (Bacillus subtilis [4]) | growth inhibition at 200 µg/mL (Candida albicans [5]) | growth inhibition at 200 µg/mL (Aspergillus flavus) | growth inhibition at 200 µg/mL (Fusarium solani [6]) | growth inhibition at 200 µg/mL (Nakaseomyces glabratus [7]) | MIC (Shigella flexneri [8]) | MIC (Salmonella enterica [9]) | MIC (Bacillus subtilis [10]) | MIC (Escherichia coli [11]) | MIC (Trichophyton longifusum) | MIC (Candida albicans [12]) | MIC (Microsporum canis) | MIC (Fusarium solani [13]) | MIC (Nakaseomyces glabratus [14])
1 | NS(=O)(=O)c1ccc(/N=C/c2c[nH]c3ccccc23)cc1 | 21 mm | 18 mm | 19 mm | 20 mm | 18 mm | 20 mm | 40% | 55% | 43% | 25% |  |  |  |  |  |  |  |  | 
2 | N=C(N)NS(=O)(=O)c1ccc(/N=C/c2c[nH]c3ccccc23)cc1 | 23 mm | 22 mm | 18 mm | 23 mm | 22 mm | 23 mm | 35% | 30% | 35% | 55% | 146 µM (≈ 50 µg/mL) | 293 µM (≈ 100 µg/mL) | 146 µM (≈ 50 µg/mL) |  |  |  |  |  | 
3 | O=S(=O)(Nc1nccs1)c1ccc(/N=C/c2c[nH]c3ccccc23)cc1 | 24 mm | 23 mm | 20 mm | 23 mm | 23 mm | 24 mm | 40% | 30% | 80% | 60% | 131 µM (≈ 50 µg/mL) | 262 µM (≈ 100 µg/mL) |  | 262 µM (≈ 100 µg/mL) |  |  |  |  | 
4 | Cc1cc(NS(=O)(=O)c2ccc(/N=C/c3c[nH]c4ccccc34)cc2)no1 | 22 mm | 20 mm | 17 mm | 19 mm | 19 mm | 23 mm | 25% | 45% | 45% | 40% |  |  | 263 µM (≈ 100 µg/mL) |  |  |  |  |  | 
5 | Cc1noc(NS(=O)(=O)c2ccc(/N=C/c3c[nH]c4ccccc34)cc2)c1C | 23 mm | 19 mm | 19 mm | 20 mm | 20 mm | 17 mm | 45% | 55% | 65% | 55% |  |  |  |  |  |  |  |  | 
6 | O=S(=O)(Nc1ncccn1)c1ccc(/N=C/c2c[nH]c3ccccc23)cc1 | 19 mm | 18 mm | 20 mm | 17 mm | 19 mm | 19 mm | 35% | 25% | 70% | 20% |  |  |  |  |  |  |  |  | 
7 | Cc1cc(C)nc(NS(=O)(=O)c2ccc(/N=C/c3c[nH]c4ccccc34)cc2)n1 | 24 mm | 19 mm | 20 mm | 22 mm | 23 mm | 18 mm | 60% | 55% | 75% | 28% |  | 247 µM (≈ 100 µg/mL) |  | 123 µM (≈ 50 µg/mL) |  |  |  |  | 
8 | C[C@@H](O)[C@H]1C(=O)N2C(C(=O)O)=C(SCCNC=N)C[C@H]12 [IMIPENEM ANHYDROUS] | 30 mm | 27 mm | 26 mm | 27 mm | 30 mm | 28 mm |  |  |  |  |  |  |  |  |  |  |  |  | 
9 | Clc1ccc(COC(Cn2ccnc2)c2ccc(Cl)cc2Cl)c(Cl)c1 (stereo not given) [MICONAZOLE] |  |  |  |  |  |  |  |  |  |  |  |  |  |  | 168 µM (≈ 70 µg/mL) | 266 µM (≈ 111 µg/mL) | 236 µM (≈ 98.4 µg/mL) | 176 µM (≈ 73.3 µg/mL) | 266 µM (≈ 111 µg/mL)
